MPTP block = mitochondrial permeability transition pore inhibitors, primary screen, biochemical, isolated mouse mitochondria, absorbance. Ca2+ swelling absorbance, 30 min. inhibition, % at 10 µM. hit rate 1.4% among 360,000. AID 602449, 2012;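 active means inhibition of 50% or more, scaled per plate between neutral and stimulator controls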;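 further: 0% = DMSO wells given calcium and 100% = 1 mM EGTA wells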
GRIN3A LBD mod = binders of NR3A ligand-binding domain, primary screen, biophysical, differential scanning fluorimetry, uHTS. Glutamate receptor ionotropic, NMDA 3A (GRIN3A) ligand-binding domain. NR3A LBD differential scanning fluorimetry, Tm shift; 0% = protein alone, 100% = glycine-bound protein. Tm shift relative to glycine control, % at 25 µM. hit rate 2.5% among 340,000. AID 1259313, 2017;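 active means melting temperature shift of at least 10% of the positive control shift, at one fixed dose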
CHOP UPR activ = activators of apoptotic CHOP UPR arm, primary screen, cell-based, CHO-CHOP luciferase reporter, luminescence, uHTS; UPR activation; percent of tunicamycin response over DMSO baseline; hit rate 0.34% among 330,000; activation, % at 10 µM;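 active means at 10 µM dose, activation of 40% or more, normalized to positive control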;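 further: 100% = tunicamycin at 10 µg/mL and 0% = DMSO alone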
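assay system = CHO CHOP reporter cells | amount = 500 CHO-CHOP cells per well | buffer or medium = F12 with 10% FBS | incubation = 16-18 h cell attachment, then 6 h compound exposure, 37 °C | detection = luminescence read with Steady-Glo | read-out = percent activation relative to tunicamycin control | controls = tunicamycin high control, DMSO low control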
UPR XBP1 act = activators of adaptive XBP1 UPR arm, primary screen, cell-based, CHO-XBP1 luciferase reporter, luminescence, uHTS. IRE1-XBP1 UPR activation; percent of tunicamycin response, DMSO as zero. hit rate 0.33% among 330,000. activation, % at 20 µM. AID 463104, 2010;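 active means versus positive control, 20 µM dose yields 30% or more activation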;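 further: 100% = tunicamycin at 10 µg/mL and 0% = DMSO only wells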
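Assay system: IRE1-XBP1 luciferase reporter CHO line. Input: 1000 cells/well. Buffer or medium: F12 with 10% serum. Doses: 20 µM, 1% DMSO. Times: overnight seeding at 37 °C, 6 h compound treatment at 37 °C. Technique: Steady-Glo luciferase glow luminescence, 10 min after reagent addition.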
aDG glyco up = activators of alpha-DG glycosylation, primary screen, uHTS, Pro5-aDG cells, AlphaScreen; hit rate 0.22% among 360,000; alpha-DG glycosylation AlphaScreen (IIH6); 0% Pro5, 100% B10-LARGE cell signal; AID 624168, 2012; activation, % at 10 µM;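 active means activation of at least 8% versus controls, or a plate z-score of at least 8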;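 further: Pro5 are CHO cells carrying HIG-tagged alpha-DG that lacks glycosylation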
CHOP inh = inhibitors of CHOP promoter induction, primary screen, cell-based, unfolded protein response, luciferase reporter | AID 2732, 2010 | CHO-K1 CHOP-promoter luciferase, tunicamycin-induced, 15-18 h | hit rate 3.8% among 220,000 | inhibition, % at 10 µM;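 active means compounds that reduced the stress-induced luciferase reporter signal by more than about 70% of percent inhibition, limit read from the data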;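 further: 0% = tunicamycin plus vehicle and 100% = wells without tunicamycin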
MPTP counter = fluorescence retest of MPTP screen hits in isolated mitochondria, single concentration; AID 624504, 2012; hit rate 78% among 5,000; shares compounds with MPTP block; membrane potential, Rhodamine 123 fluorescence; inhibition, % at 10 µM; in the data active means inhibition above about 22%;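 further: 0% = DMSO vehicle and 100% = positive control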
MPTP swell DR = mitochondrial permeability transition pore inhibitors, dose response, biochemical, absorbance, uHTS hits | isolated mitochondria swelling | IC50, µM | hit rate 58% among 780 | shares compounds with MPTP block; in the data active means IC50 below about 20 µM
MPTP counter DR = fluorescent counter-screen in isolated mitochondria, dose response, counter-screen for MPTP inhibitor project, biochemical, fluorescence, uHTS hits; shares compounds with MPTP block; isolated mitochondria counterscreen, fluorescence read-out; IC50, µM; hit rate 49% among 780; AID 651564, 2012; in the data active means IC50 below about 80 µM
An asterisk follows results filed as active; i = inactive; . = no result shown. An excerpt weighted towards active compounds, which were near 5.6% of everything screened.

SMILES | MPTP block | GRIN3A LBD mod | CHOP UPR activ | UPR XBP1 act | aDG glyco up | CHOP inh | MPTP counter | others
CSc1nc(N)nc(SCC(=O)Nc2cccc(F)c2)c1C#N | 93* | 26* | . | . | 1 | 56 | 87*
CCCCn1nc(CC(=O)NCCN(CC)CC)c2ccccc2c1=O | 0 | -1 | 0 | -3 | 0 | -11 | .
O=C(COC(=O)Cc1ccc(S(=O)(=O)N2CCOCC2)s1)Nc1ccc(OC(F)F)cc1 | -3 | -1 | 0 | 1 | 1 | . | .
CC1CCN(CCNC(=O)c2ccc3c(=O)n(Cc4ccc(Cl)cc4)c(=S)[nH]c3c2)CC1 | 90* | -6 | 3 | 7 | 0 | . | -18
CC(/C=C1\SC(=S)N(NS(=O)(=O)c2ccccc2)C1=O)=C\c1ccccc1 | 37 | -7 | 0 | -4 | 0 | 15 | .
Cc1cccc(Nc2nc(NCc3ccco3)c3ccccc3n2)c1 | 91* | 4 | . | . | 1 | 69 | 90*
Cc1c(Cl)cccc1NC(=S)NCC1COc2ccccc2O1 (stereo unspecified) | 63* | 0 | -2 | -2 | 0 | 20 | 93*
Cc1c(NC(=O)Nc2ccc(Cl)c(Cl)c2)c(=O)n(-c2ccccc2)n1C | 90* | -2 | -1 | 0 | 0 | 65 | 90*
C=CC[C@H](CC(=O)NCCO)C(=O)N[C@@H](COC(=O)[C@@H](CC=C)CC(=O)OC(C)(C)C)Cc1c[nH]c2ccccc12 | 0 | 0 | 1 | 0 | 0 | . | .
O=S1(=O)C=C[C@@H](COCc2ccccc2)N1Cc1ccc(Br)cc1 | 0 | . | . | . | 0 | . | .
COc1ccc(O)c(C(=O)CC(=O)c2cccnc2)c1 | -4 | 0 | . | . | 0 | . | .
S=C(NCCc1ccccc1)NC1CCC(NC(=S)NCCc2ccccc2)CC1 (stereo unspecified) | 1 | 1 | 1 | 0 | 0 | 28 | .
Cc1ccccc1OCCOC(=O)c1cc(S(=O)(=O)N2CCCCC2)ccc1N1CCOCC1 | -2 | 2 | 6 | 1 | 2 | . | .
N#CC1=C(N)SC(N)=C(C#N)C1c1cccc(Oc2ccccc2)c1 | 89* | 9 | 0 | -3 | 0 | -2 | 70*
CCOC(=O)Cc1cc(-c2ccc(OC)cc2)nc2ccc3ccccc3c12 | 1 | -1 | 1 | -2 | 0 | 23 | .
N#CCSc1nnc(CNc2ccc(F)cc2)o1 | 1 | 1 | 0 | 3 | 0 | 10 | .
Cc1ccc(NC(=O)Nc2nnc(Cc3ccc([N+](=O)[O-])cc3)s2)cc1C | 86* | 25* | 4 | 4 | 0 | 41 | 63*
CCC(C)Sc1ccc([C@@H]2[C@H]3C(=O)N(CC)C(=O)[C@H]3[C@]3(C(=O)OC)CCCN23)cc1OC (stereo partly specified) | 1 | -4 | -1 | 0 | 0 | . | .
O=C(NCc1ccco1)c1cccn2c(=O)c3cc4ccccc4cc3nc12 | . | . | . | . | . | -55 | .
O=S(=O)(Nc1cccnc1)c1ccc(C2CCCCC2)cc1 | 104* | 0 | 0 | 1 | 3 | 51 | 106*
CCN(CC(=O)Nc1c(F)cccc1F)C(=O)CCc1nc2sc3c(c2c(=O)[nH]1)CCCC3 | 0 | -2 | 0 | -1 | 0 | . | .
COc1ccc(COC(=O)c2cccc(S(=O)(=O)N3CCN(C(C)=O)CC3)c2)cc1F | 56* | 0 | 2 | -2 | 1 | . | 45*

Screening data: PubChem BioAssay, several laboratories
